pIC50: −log10 of the molar value. The source made the active and inactive calls. No cut-off for these calls is given here.
Experiments:
HeLa [1] = experiment: Antiproliferative activity against human HeLa cells after 48 hrs by SRB assay; assay type: functional, cell-based
HeLa [2] = experiment: Stabilization of microtubule in human HeLa cells assessed as increase in cellular density of interphase microtubules at 50 uM after 18 hrs by immunofluoroescence analysis; assay type: cell-based
In short: (§1)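 HeLa cells in Basal Medium Eagle with 10% FBS and gentamicin, treated with vehicle or taccalonolide for 18 h. Interphase microtubules visualized by indirect immunofluorescence with a β-tubulin antibody and imaged by fluorescence microscopy. Microtubule density and bundling judged from representative images against vehicle-treated cells.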

HeLa [3] = experiment: Antiproliferative activity against human HeLa cells; assay type: functional, cell-based
In short: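 HeLa cells (ATCC) grown in Basal Medium Eagle with 10% FBS and 50 μg/mL gentamicin and exposed to compound for 48 h. Cells then TCA-fixed and stained with sulforhodamine B, with density read as absorbance at 560 nm. IC50 (50% inhibition of proliferation) taken ± SD from three independent experiments, each run in triplicate.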

HeLa [4] = experiment: Stabilization of microtubule in human HeLa cells assessed as increase in cellular density of interphase microtubules at 10 uM after 18 hrs by immunofluoroescence analysis; assay type: cell-based; in short: as §1

Row | SMILES | pIC50 (HeLa [1]) | Activity (HeLa [2]) | pIC50 (HeLa [3]) | Activity (HeLa [4])
1 | CC(=O)O[C@@H]1[C@H]2[C@@H]3[C@@H](O)C(=O)[C@H]4C[C@@H]5O[C@@H]5[C@H](OC(C)=O)[C@]4(C)[C@H]3C[C@H](OC(C)=O)[C@]2(C)[C@@H]2[C@@H]1[C@]1(C)C(=C[C@H]2C)OC(=O)[C@@]1(C)O [TACCALONOLIDE E] | 4.40 | – | – | –
2 | CC(=O)O[C@@H]1[C@H]2[C@H]3[C@H]([C@H](OC(C)=O)[C@H](OC(C)=O)[C@]2(C)[C@@H]2[C@@H]1[C@]1(C)C(=C[C@H]2C)OC(=O)[C@@]1(C)O)[C@]1(C)[C@H](C[C@@H]2O[C@@H]2[C@@H]1OC(C)=O)C(=O)[C@@H]3O [TACCALONOLIDE A] | 5.27 | – | – | –
3 | CC(=O)O[C@H]1C[C@H]2[C@H]([C@@H]3[C@H]4OC(=O)[C@@](C)(O)[C@@]5(C)C(=O)C[C@@H](C)[C@@H]([C@@H]45)[C@]31C)[C@@H](O)C(=O)[C@H]1C[C@@H]3O[C@@H]3[C@H](OC(C)=O)[C@@]12C | < 4.30 | inactive | – | –
4 | CC(=O)O[C@H]1C[C@H]2[C@H]([C@@H]3[C@@H](O)[C@@H]4[C@H]([C@H](C)C=C5OC(=O)[C@@](C)(O)[C@@]54C)[C@]31C)[C@@H](O)C(=O)[C@@]1(O)C[C@@H]3O[C@@H]3[C@H](OC(=O)CC(C)C)[C@]21C | 5.70 | Active | – | –
5 | CC(=O)O[C@H]1C[C@H]2[C@H]([C@@H]3[C@@H](O)[C@@H]4[C@H]([C@H](C)C=C5OC(=O)[C@@](C)(O)[C@@]54C)[C@]31C)[C@@H](O)C(=O)[C@H]1C[C@@H]3O[C@@H]3[C@H](OC(C)=O)[C@@]12C [TACCALONOLIDE N] | 5.07 | – | – | –
6 | CC(=O)O[C@H]1C[C@H]2[C@H]([C@@H]3[C@@H](O)[C@@H]4[C@H]([C@H](C)C=C5OC(=O)[C@@](C)(O)[C@@]54C)[C@]31C)[C@@H](O)C(=O)[C@@]1(O)C[C@@H]3O[C@@H]3[C@H](OC(C)=O)[C@]21C | 4.46 | Active | – | –
7 | CC(=O)O[C@H]1[C@H]2[C@H]([C@@H]3[C@@H](O)[C@@H]4[C@H]([C@H](C)[C@@H]5O[C@@]56OC(=O)[C@@](C)(O)[C@]46C)[C@@]3(C)[C@H]1OC(C)=O)[C@@H](O)C(=O)[C@H]1C[C@@H]3O[C@@H]3[C@H](OC(C)=O)[C@]21C | – | – | 8.38 | –
8 | CC(=O)O[C@H]1[C@H]2[C@H]([C@@H]3[C@@H](O)[C@@H]4[C@H]([C@H](C)C=C5OC(=O)[C@@](C)(O)[C@@]54C)[C@@]3(C)[C@H]1OC(C)=O)[C@@H](O)C(=O)[C@H]1C[C@@H]3O[C@@H]3[C@H](OC(C)=O)[C@]21C [TACCALONOLIDE B] | 5.51 | – | – | –
9 | CC(=O)O[C@H]1[C@H]2[C@@H](C(=O)[C@H](O)[C@H]3C[C@@H]4O[C@@H]4[C@H](OC(C)=O)[C@]23C)[C@@H]2[C@@H](O)[C@@H]3[C@H]([C@H](C)C=C4OC(=O)[C@@](C)(O)[C@@]43C)[C@@]2(C)[C@H]1OC(C)=O | 4.31 | – | – | –
10 | CC(=O)O[C@H]1[C@H]2[C@H]([C@@H]3[C@H]4OC(=O)[C@@](C)(O)[C@@]5(C)C(=O)C[C@@H](C)[C@@H]([C@@H]45)[C@@]3(C)[C@H]1OC(C)=O)[C@@H](O)C(=O)[C@H]1C[C@@H]3O[C@@H]3[C@H](OC(C)=O)[C@]21C | < 4.30 | inactive | – | –
11 | CC(=O)O[C@@H]1[C@H]2[C@H]3[C@H]([C@H](OC(C)=O)[C@H](OC(C)=O)[C@]2(C)[C@H]2[C@H](C)[C@@H]4O[C@@]45OC(=O)[C@@](C)(O)[C@]5(C)[C@H]12)[C@]1(C)[C@H](C[C@@H]2O[C@@H]2[C@@H]1OC(C)=O)C(=O)[C@@H]3O | – | – | 7.64 | –
12 | CC(=O)O[C@H]1C[C@H]2[C@H]([C@@H]3[C@@H](O)[C@@H]4[C@H]([C@H](C)C=C5OC(=O)[C@@](C)(O)[C@@]54C)[C@]31C)[C@@H](O)C(=O)[C@H]1C[C@@H]3O[C@@H]3[C@H](O)[C@@]12C | 5.82 | – | – | Active
